{"source": "ChEMBL document CHEMBL3297648", "about": "“Diterpenoids from the Chinese liverwort Heteroscyphus tener and their antiproliferative effects” (J Nat Prod, 2014)", "key": {"[1]": {"test": "Decrease in ChK1 protein expression in human DU145 cells at 20 uM after 2 to 48 hrs by western blot analysis", "assay_type": "functional, cell-based", "conditions": "DU-145", "summary_of_the_method": "(§1)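 Cells treated at 20 μM for various times, lysed in RIPA buffer with protease/phosphatase inhibitors, protein quantified by BCA. Equal protein run on 12% SDS-PAGE, transferred to nitrocellulose, blocked 1 h in 5% milk/TBST, primary antibodies overnight at 4 °C, secondary 1:2000 for 45 min, ECL detection on film. GAPDH used as loading control.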"}, "[2]": {"target": "Breast cancer type 1 susceptibility protein (Homo sapiens) (UniProt P38398)", "sequence (P38398 whole entry, looked up)": "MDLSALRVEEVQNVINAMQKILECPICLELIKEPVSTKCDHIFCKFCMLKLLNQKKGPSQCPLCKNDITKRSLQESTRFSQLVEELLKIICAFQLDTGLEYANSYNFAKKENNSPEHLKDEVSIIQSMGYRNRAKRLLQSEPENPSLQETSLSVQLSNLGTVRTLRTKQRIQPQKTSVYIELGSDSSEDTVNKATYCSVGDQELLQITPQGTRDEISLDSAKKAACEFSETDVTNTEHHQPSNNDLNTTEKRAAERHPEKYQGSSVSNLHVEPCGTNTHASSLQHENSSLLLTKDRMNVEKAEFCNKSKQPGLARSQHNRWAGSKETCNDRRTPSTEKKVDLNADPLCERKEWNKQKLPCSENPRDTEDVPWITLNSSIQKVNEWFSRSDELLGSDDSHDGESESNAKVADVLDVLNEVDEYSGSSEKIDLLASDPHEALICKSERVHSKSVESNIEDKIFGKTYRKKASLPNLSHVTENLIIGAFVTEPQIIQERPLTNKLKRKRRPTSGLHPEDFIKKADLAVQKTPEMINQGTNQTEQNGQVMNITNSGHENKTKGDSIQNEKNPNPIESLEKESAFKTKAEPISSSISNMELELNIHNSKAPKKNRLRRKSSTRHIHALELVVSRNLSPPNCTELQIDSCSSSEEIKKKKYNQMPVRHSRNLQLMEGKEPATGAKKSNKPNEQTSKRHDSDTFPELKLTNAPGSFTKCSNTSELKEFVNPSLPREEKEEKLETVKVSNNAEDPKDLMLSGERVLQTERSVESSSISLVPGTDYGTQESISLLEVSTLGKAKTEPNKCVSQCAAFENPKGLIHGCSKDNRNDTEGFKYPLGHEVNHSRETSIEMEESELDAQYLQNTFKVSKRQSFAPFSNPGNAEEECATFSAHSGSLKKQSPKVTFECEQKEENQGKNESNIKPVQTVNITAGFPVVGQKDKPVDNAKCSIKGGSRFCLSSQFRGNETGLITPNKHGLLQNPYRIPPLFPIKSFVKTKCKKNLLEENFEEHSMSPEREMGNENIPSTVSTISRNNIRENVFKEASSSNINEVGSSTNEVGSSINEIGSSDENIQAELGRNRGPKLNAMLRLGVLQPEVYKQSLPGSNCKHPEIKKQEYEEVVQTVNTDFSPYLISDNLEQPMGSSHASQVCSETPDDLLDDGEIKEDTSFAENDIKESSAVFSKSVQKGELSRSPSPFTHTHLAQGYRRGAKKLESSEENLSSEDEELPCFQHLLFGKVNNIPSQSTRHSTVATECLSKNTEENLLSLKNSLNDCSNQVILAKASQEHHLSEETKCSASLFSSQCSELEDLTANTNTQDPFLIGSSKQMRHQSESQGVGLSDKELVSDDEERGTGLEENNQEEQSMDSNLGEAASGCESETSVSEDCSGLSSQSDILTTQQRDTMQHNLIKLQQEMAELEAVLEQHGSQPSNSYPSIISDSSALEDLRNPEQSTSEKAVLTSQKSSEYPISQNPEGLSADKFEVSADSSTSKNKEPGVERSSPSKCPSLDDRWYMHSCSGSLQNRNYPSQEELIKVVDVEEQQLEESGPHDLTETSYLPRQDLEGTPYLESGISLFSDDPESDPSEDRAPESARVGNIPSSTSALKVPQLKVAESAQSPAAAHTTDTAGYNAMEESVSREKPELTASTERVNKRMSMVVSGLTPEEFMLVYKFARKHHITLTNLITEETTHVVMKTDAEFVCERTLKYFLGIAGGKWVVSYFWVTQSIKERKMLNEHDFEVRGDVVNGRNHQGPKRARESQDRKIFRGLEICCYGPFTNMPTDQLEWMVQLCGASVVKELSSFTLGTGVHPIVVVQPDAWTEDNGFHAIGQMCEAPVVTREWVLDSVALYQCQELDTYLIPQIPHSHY", "test": "Inactivation of BRCA1 in human DU145 cells assessed as decline in BRCA1 phosphorylation at Ser1524 at 20 uM by western blot analysis", "assay_type": "cell-based", "conditions": "DU-145", "summary_of_the_method": "as §1"}, "[3]": {"tested_on": "PC-3", "test": "Induction of apoptosis in human PC3 cells assessed as necrotic cells at 20 uM after 8 hrs by Annexin V-FITC/propidium iodide staining based flow cytometry (reference value: 0.98%)", "assay_type": "functional", "summary_of_the_method": "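Cells seeded in 6-well plates for 24 h, then given 20 μM for the stated times. Cells were trypsinized, PBS-washed, stained with annexin V-FITC/PI, and analysed immediately by flow cytometry. Means ± SD of three independent experiments; Student's t test against untreated control.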"}, "[4]": {"tested_on": "PC-3", "test": "Induction of apoptosis in human PC3 cells assessed as increase in caspase-3 activity using Ac-DEVD-AMC as substrate at 20 uM by fluorometric method", "assay_type": "functional, cell-based", "conditions": "TDE = time-dependent effect", "summary_of_the_method": "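Cells treated with 20 μM for the stated times. Pellets lysed on ice 15 min, spun at 14 000g for 15 min at 4 °C. Supernatant assayed in buffer containing CHAPS, 10% glycerol, 2 mM EDTA, 5 mM DTT for 2 h at 37 °C. Fluorescence read at ex 380/em 440 nm.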"}}, "note": "Calls of active or inactive are those of the source. The calls are words filed in the database; no cut-off is given here.", "data": [{"smiles": "C=C[C@@](C)(O)CC[C@@H]1C(C)=CC[C@@H]2C(C)(C)CCC[C@@]12C", "values": [{"measurement": "inhibition", "setting": "[1]", "value": "Active"}, {"measurement": "inhibition", "setting": "[2]", "value": "Active"}, {"measurement": "Activity", "setting": "[3]", "value": 2.95, "unit": "%"}, {"measurement": "Activity", "setting": "[4]", "value": "tde"}]}]}
